Test results published in ChEMBL document CHEMBL1135628, “Potent and long-acting corticotropin releasing factor (CRF) receptor 2 selective peptide competitive antagonists” (J Med Chem, 2002).

What was measured:
[1] = molecular target: Corticotropin-releasing factor receptor 2 (Mus musculus) (UniProt Q60748); experiment: Inhibition of recombinant mouse corticotropin releasing factor receptor 2 beta (CRF2beta) assayed using nonselective [125I]-labeled agonist [Tyr0,Glu1,Nle17]-sauvagine as radioligand
Sequence of Corticotropin-releasing factor receptor 2 (Mus musculus) (Q60748 whole entry, looked up): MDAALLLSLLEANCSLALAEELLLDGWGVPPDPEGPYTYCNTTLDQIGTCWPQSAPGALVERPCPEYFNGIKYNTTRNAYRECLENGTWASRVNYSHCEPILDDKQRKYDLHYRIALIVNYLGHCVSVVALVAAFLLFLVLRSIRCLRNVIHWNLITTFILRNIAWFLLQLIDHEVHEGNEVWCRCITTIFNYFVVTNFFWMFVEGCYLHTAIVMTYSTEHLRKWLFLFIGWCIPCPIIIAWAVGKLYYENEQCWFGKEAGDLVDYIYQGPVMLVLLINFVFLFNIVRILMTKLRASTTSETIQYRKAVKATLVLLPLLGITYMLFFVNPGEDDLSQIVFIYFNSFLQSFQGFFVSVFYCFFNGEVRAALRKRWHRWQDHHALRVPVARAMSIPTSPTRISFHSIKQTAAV

[2] = molecular target: T1, Corticotropin-releasing factor receptor 1 (Homo sapiens, UniProt P34998); experiment: Inhibition of recombinant corticotropin releasing factor receptor 1 assayed using nonselective [125I]-labeled agonist [Tyr0,Glu1,Nle17]-sauvagine
T1 sequence (P34998 whole entry): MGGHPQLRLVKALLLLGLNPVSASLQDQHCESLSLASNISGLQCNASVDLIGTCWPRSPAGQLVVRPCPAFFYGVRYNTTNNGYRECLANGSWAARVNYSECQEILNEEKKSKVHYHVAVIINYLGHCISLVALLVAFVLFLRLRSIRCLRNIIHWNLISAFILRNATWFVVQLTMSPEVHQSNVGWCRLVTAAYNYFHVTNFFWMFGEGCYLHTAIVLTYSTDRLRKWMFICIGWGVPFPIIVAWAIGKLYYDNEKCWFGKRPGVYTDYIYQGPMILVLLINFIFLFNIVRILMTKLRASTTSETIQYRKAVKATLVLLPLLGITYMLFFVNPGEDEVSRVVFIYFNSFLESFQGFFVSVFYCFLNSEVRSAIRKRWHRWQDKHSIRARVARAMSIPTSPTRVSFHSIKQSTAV
Method in brief: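 Crude plasma membranes from stable CHO lines expressing hCRF1 or mCRF2β, stored in 10% sucrose at -80 °C. Incubated 90 min at room temperature, then washed and filtered. IC50 taken from one representative assay, repeated at least twice.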

Row | SMILES | IC50 [1] | IC50 [2]
1 | CCCC[C@H](NC(=O)[C@H](CCCCN)NC(=O)[C@H](CCCN=C(N)N)NC(=O)[C@H](CC(C)C)NC(=O)[C@](C)(CC(C)C)NC(=O)[C@H](Cc1c[nH]cn1)NC(=O)[C@@H](Cc1ccccc1)NC(=O)[C@H](CO)NC(=O)[C@H](CC(C)C)NC(=O)[C@H](CC(=O)O)NC(C)=O)C(=O)N[C@H](C(=O)N[C@@H](CCC(=O)O)C(=O)N[C@H](C(=O)N[C@@H](CCC(=O)O)C(=O)N[C@@H](CCCCN)C(=O)N[C@@H](CCC(N)=O)C(=O)N[C@@H](CCC(=O)O)C(=O)N[C@@H](CCCCN)C(=O)N[C@@H](CCC(=O)O)C(=O)N[C@H]1CCC(=O)NCCCC[C@@H](C(=O)N[C@@H](C)C(=O)N[C@@H](CC(N)=O)C(=O)N[C@@H](CC(N)=O)C(=O)N[C@@H](CCCN=C(N)N)C(=O)N[C@@H](CC(C)C)C(=O)N[C@@H](CC(C)C)C(=O)N[C@@H](CC(C)C)C(=O)N[C@@H](CC(=O)O)C(=O)N[C@@](C)(CC(C)C)C(=O)N[C@H](C(N)=O)[C@@H](C)CC)NC(=O)[C@H](CCC(N)=O)NC(=O)[C@H](CCC(N)=O)NC1=O)[C@@H](C)CC)[C@@H](C)CC | 1.3 nM | 45 nM
2 | CCCC[C@H](NC(=O)[C@H](CCCCN)NC(=O)[C@H](CCCN=C(N)N)NC(=O)[C@H](CC(C)C)NC(=O)[C@](C)(CC(C)C)NC(=O)[C@H](Cc1c[nH]cn1)NC(=O)[C@@H](Cc1ccccc1)NC(=O)[C@H](CO)NC(=O)[C@H](CC(C)C)NC(=O)[C@H](CC(=O)O)NC(C)=O)C(=O)N[C@H](C(=O)N[C@@H](CCC(=O)O)C(=O)N[C@H](C(=O)N[C@@H](CCC(=O)O)C(=O)N[C@@H](CCCCN)C(=O)N[C@@H](CCC(N)=O)C(=O)N[C@@H](CCC(=O)O)C(=O)N[C@@H](CCCCN)C(=O)N[C@@H](CCC(=O)O)C(=O)N[C@@H](CCCCN)C(=O)N[C@@H](CCC(N)=O)C(=O)N[C@@H](CCC(N)=O)C(=O)N[C@@H](C)C(=O)N[C@@H](C)C(=O)N[C@@H](CC(N)=O)C(=O)N[C@@H](CC(N)=O)C(=O)N[C@H]1CCC(=O)NCCCC[C@@H](C(=O)N[C@@H](CC(=O)O)C(=O)N[C@@](C)(CC(C)C)C(=O)N[C@H](C(N)=O)[C@@H](C)CC)NC(=O)[C@H](CC(C)C)NC(=O)[C@H](CC(C)C)NC1=O)[C@@H](C)CC)[C@@H](C)CC | 17.8 nM | > 100 nM
3 | CCCC[C@H](NC(=O)[C@H](CCCCN)NC(=O)[C@H](CCCN=C(N)N)NC(=O)[C@H](CC(C)C)NC(=O)[C@](C)(CC(C)C)NC(=O)[C@H](Cc1c[nH]cn1)NC(=O)[C@@H](Cc1ccccc1)NC(=O)[C@H](CO)NC(=O)[C@H](CC(C)C)NC(=O)[C@H](CC(=O)O)NC(C)=O)C(=O)N[C@H](C(=O)N[C@@H](CCC(=O)O)C(=O)N[C@H](C(=O)N[C@@H](CCC(=O)O)C(=O)N[C@@H](CCCCN)C(=O)N[C@@H](CCC(N)=O)C(=O)N[C@@H](CCC(=O)O)C(=O)N[C@@H](CCCCN)C(=O)N[C@@H](CCC(=O)O)C(=O)N[C@@H](CCCCN)C(=O)N[C@@H](CCC(N)=O)C(=O)N[C@@H](CCC(N)=O)C(=O)N[C@@H](C)C(=O)N[C@@H](C)C(=O)N[C@@H](CC(N)=O)C(=O)N[C@H]1CCC(=O)NCCCC[C@@H](C(=O)N[C@@H](CC(C)C)C(=O)N[C@@H](CC(=O)O)C(=O)N[C@@](C)(CC(C)C)C(=O)N[C@H](C(N)=O)[C@@H](C)CC)NC(=O)[C@H](CC(C)C)NC(=O)[C@H](CCCN=C(N)N)NC1=O)[C@@H](C)CC)[C@@H](C)CC | > 100 nM | > 100 nM
4 | CCCC[C@H](NC(=O)[C@H](CCCCN)NC(=O)[C@H](CCCN=C(N)N)NC(=O)[C@H](CC(C)C)NC(=O)[C@](C)(CC(C)C)NC(=O)[C@H](Cc1c[nH]cn1)NC(=O)[C@@H](Cc1ccccc1)NC(=O)[C@H](CO)NC(=O)[C@H](CC(C)C)NC(=O)[C@H](CC(=O)O)NC(C)=O)C(=O)N[C@H](C(=O)N[C@@H](CCC(=O)O)C(=O)N[C@H](C(=O)N[C@@H](CCC(=O)O)C(=O)N[C@@H](CCCCN)C(=O)N[C@@H](CCC(N)=O)C(=O)N[C@@H](CCC(=O)O)C(=O)N[C@@H](CCCCN)C(=O)N[C@@H](CCC(=O)O)C(=O)N[C@@H](CCCCN)C(=O)N[C@@H](CCC(N)=O)C(=O)N[C@H]1CCC(=O)NCCCC[C@@H](C(=O)N[C@@H](CC(N)=O)C(=O)N[C@@H](CCCN=C(N)N)C(=O)N[C@@H](CC(C)C)C(=O)N[C@@H](CC(C)C)C(=O)N[C@@H](CC(C)C)C(=O)N[C@@H](CC(=O)O)C(=O)N[C@@](C)(CC(C)C)C(=O)N[C@H](C(N)=O)[C@@H](C)CC)NC(=O)[C@H](C)NC(=O)[C@H](C)NC1=O)[C@@H](C)CC)[C@@H](C)CC | 1.2 nM | 0.24 nM

The next compounds have a lower IC50 [1] than those just listed; values first:

Row | IC50 [1] | IC50 [2] | SMILES
5 | 0.57 nM | 7.7 nM | CCCC[C@H](NC(=O)[C@H](CCCCN)NC(=O)[C@H](CCCN=C(N)N)NC(=O)[C@H](CC(C)C)NC(=O)[C@](C)(CC(C)C)NC(=O)[C@H](Cc1c[nH]cn1)NC(=O)[C@@H](Cc1ccccc1)NC(=O)[C@H](CO)NC(=O)[C@H](CC(C)C)NC(=O)[C@H](CC(=O)O)NC(C)=O)C(=O)N[C@H](C(=O)N[C@@H](CCC(=O)O)C(=O)N[C@H](C(=O)N[C@@H](CCC(=O)O)C(=O)N[C@@H](CCCCN)C(=O)N[C@@H](CCC(N)=O)C(=O)N[C@@H](CCC(=O)O)C(=O)N[C@@H](CCCCN)C(=O)N[C@@H](CCC(=O)O)C(=O)N[C@@H](CCCCN)C(=O)N[C@H]1CCC(=O)NCCCC[C@@H](C(=O)N[C@@H](CC(N)=O)C(=O)N[C@@H](CC(N)=O)C(=O)N[C@@H](CCCN=C(N)N)C(=O)N[C@@H](CC(C)C)C(=O)N[C@@H](CC(C)C)C(=O)N[C@@H](CC(C)C)C(=O)N[C@@H](CC(=O)O)C(=O)N[C@@](C)(CC(C)C)C(=O)N[C@H](C(N)=O)[C@@H](C)CC)NC(=O)[C@H](C)NC(=O)[C@H](CCC(N)=O)NC1=O)[C@@H](C)CC)[C@@H](C)CC
6 | 0.42 nM | 18.4 nM | CCCC[C@H](NC(=O)[C@H](CCCCN)NC(=O)[C@H](CCCN=C(N)N)NC(=O)[C@H](CC(C)C)NC(=O)[C@](C)(CC(C)C)NC(=O)[C@H](Cc1c[nH]cn1)NC(=O)[C@@H](Cc1ccccc1)NC(=O)[C@H](CO)NC(=O)[C@H](CC(C)C)NC(=O)[C@H](CC(=O)O)NC(C)=O)C(=O)N[C@H](C(=O)N[C@@H](CCC(=O)O)C(=O)N[C@H](C(=O)N[C@@H](CCC(=O)O)C(=O)N[C@@H](CCCCN)C(=O)N[C@@H](CCC(N)=O)C(=O)N[C@@H](CCC(=O)O)C(=O)N[C@@H](CCCCN)C(=O)N[C@@H](CCC(=O)O)C(=O)N[C@@H](CCCCN)C(=O)N[C@@H](CCC(N)=O)C(=O)N[C@@H](CCC(N)=O)C(=O)N[C@@H](C)C(=O)N[C@@H](C)C(=O)N[C@@H](CC(N)=O)C(=O)N[C@@H](CC(N)=O)C(=O)N[C@@H](CCCN=C(N)N)C(=O)N[C@@H](CC(C)C)C(=O)N[C@@H](CC(C)C)C(=O)N[C@@H](CC(C)C)C(=O)N[C@@H](CC(=O)O)C(=O)N[C@@](C)(CC(C)C)C(=O)N[C@H](C(N)=O)[C@@H](C)CC)[C@@H](C)CC)[C@@H](C)CC
